In all, about 360,000 compounds went through this assay and about 3,600 (1%) were called active. The sample as a whole holds a higher share of actives than the screen did. Values without a mark were called inactive.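 Rule for the calls: active = activation above the mean activation of all test compounds in the run plus 3 SD (cut at about 38% in these data); inactive = the rest.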

Sequence of Trace amine-associated receptor 1 (Homo sapiens) (Q96RJ0 whole entry, looked up): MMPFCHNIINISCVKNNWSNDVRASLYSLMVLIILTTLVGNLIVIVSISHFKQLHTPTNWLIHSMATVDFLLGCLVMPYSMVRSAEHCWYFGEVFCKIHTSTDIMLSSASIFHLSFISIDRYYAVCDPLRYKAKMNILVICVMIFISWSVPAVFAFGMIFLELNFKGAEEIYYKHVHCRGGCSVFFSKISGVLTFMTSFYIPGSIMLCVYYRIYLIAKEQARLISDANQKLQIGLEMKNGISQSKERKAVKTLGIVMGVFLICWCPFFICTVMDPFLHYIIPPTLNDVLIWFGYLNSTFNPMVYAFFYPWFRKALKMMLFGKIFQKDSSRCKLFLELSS

The assay concerns the target Trace amine-associated receptor 1 (Homo sapiens) (UniProt Q96RJ0). Nature of the assay: activators of TAAR1 calcium mobilization – Fluo-8 calcium fluorescence, CHO RD-HGA16 cells, primary screen (AID 624467). The following applies: CHO RD-HGA16 TAAR1, Fluo-8 calcium fluorescence; at 3 µM; hits give high values; vehicle wells 0%, saturating PEA agonist 100%. The method, boiled down:
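Assay system: CHO-derived RD-HGA16 cells with stable Gα16 and human TAAR1; timing: 17-24 h seeding, 75 min 37 °C dye, 30 min RT; read-out: % activation from peak over basal fluorescence ratio, DMSO-to-PEA scaled; measured by: kinetic Fluo-8 calcium fluorescence; benchmarks: low control DMSO, high control PEA (EC100); doses: 3 µM single concentration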
A general note: Calcium flux is commonly read through the fluorescence of an indicator in the cells.
As to `C[C@H]1CN([C@@H](C)CO)C(=O)CCCn2nncc2CO[C@@H]1CN(C)C(=O)Nc1ccc(N2CCN(C)CC2)cc1`, the activation is 0.67%.
For `Nc1ncnc2c1ncn2[C@@H]1O[C@H](C(=O)N[C@@H](CCc2ccccc2)C(=O)N2CCCN(Cc3cccs3)CC2)[C@@H](O)[C@H]1O` the value was -0.59%; for `COc1cc(OC)cc(C(=O)N[C@H](C(=O)OCC(=O)NC(C)c2ccccc2)C(C)C)c1` (stereo partly drawn), 78.4% (active).
For `COc1ccc2[nH]c(=O)c(CN(Cc3nnnn3CCc3ccccc3)CC3CCCO3)cc2c1` (stereo not drawn) the value was 11.8%; for `COc1ccc(S(=O)(=O)N2CCN(C(C)C(=O)Nc3ccc(C(C)C)cc3)CC2)cc1` (stereo not drawn), 0.11%.
For `COC(=O)c1c(-c2ccc(OC)cc2)c2c(c3c4ccccc4n(S(=O)(=O)c4ccc(C)cc4)c13)C(=O)N(C)C2` the value was -0.97%; for `COc1ccc(Nc2ncc(F)c(N3CCOCC3)n2)cc1`, 6.99%.
Consider `CC(C)[C@@H](C)/C=C/[C@@H](C)[C@H]1CC[C@@H]2[C@]1(C)CCC1[C@]23C=C[C@]2(C[C@@H](O)CC[C@]12C)N(c1ccc([N+](=O)[O-])cn1)O3` (stereo partly drawn), for which the activation is -0.81%.
For `Oc1ccc2ccc3cccc[n+]3c2c1` the value was 152% (active).
Next, `COC(=O)C1=C(C)N(Cc2ccc(C(F)(F)F)cc2)C(=NCc2ccccc2)NC1c1ccccc1C(F)(F)F` (stereo not drawn): 5.43%.
Next, `Cn1nc(C(F)(F)F)c(C(=O)Nc2cccc(C(F)(F)F)c2)c1SCc1ccc(Cl)cc1`: 11%; `Cc1cc(=O)oc2c(C)c(OCC(=O)NCCc3ccc(S(N)(=O)=O)cc3)ccc12`: 0.73%; `O=C(NC1CC1)C1=C[C@H](c2c[nH]c3ccccc23)C[C@H](OCc2ccc(CO)cc2)O1`: 5.4%.
With `O=C(Cn1cncn1)N/N=C/c1c2ccccc2cc2ccccc12`, the activation was 6.44%.
Next, `COc1ccc(OC)c(NC(=S)N2CCc3ccccc3C2)c1`: 69.4% (active).
Next, `NC(=O)c1oc2ccccc2c1NC(=O)Cc1ccccc1`: 10.1%; `C[C@H](O)[C@@H]1C(=O)N2CCc3c([nH]c4c(-c5ccc6c(c5)OCO6)cccc34)[C@@H]2C[C@@H]1N(C)C(=O)c1ccco1`: 14.6%; `C/C(COc1ccccc1)=N\NC(=O)c1nnn(-c2nonc2N)c1-c1ccc(C)cc1`: 6.16%.
Next, `COc1ccc(C(CNC(=O)c2cccc(S(=O)(=O)Nc3ccccc3Cl)c2)N2CCOCC2)cc1` (stereo not drawn): -1.44%.
As to `Cc1ccc(OCC(=O)Nc2ccc(C(=O)O)cc2NC(=O)COc2ccc(C)c(C)c2)cc1C`, the activation was 3.56%.
For `C[C@H]1CN([C@@H](C)CO)S(=O)(=O)c2ccc(Br)cc2O[C@H]1CN(C)C(=O)c1cnccn1` the value was 1.33%.
Next, `Cc1occc1C(=O)N/N=C/c1ccc(-c2cccc([N+](=O)[O-])c2)o1`: 4.69%; `Cc1nc(-c2ccc(NC(=O)c3cccs3)cc2)cs1`: 44.8% (active).
For `CCCCNc1cccc2c1S(=O)(=O)N[C@@H](C)CO2` the value was -1.01%.
Consider `COc1ccccc1N1CCN(C(=O)c2cc(=O)c3cc(C)cc(C)c3o2)CC1`, for which the activation was 0.2%.
Next, `Cc1nnc(NC(=O)Nc2ccc(Cl)c(Cl)c2)s1`: 42% (active); `COC(=O)c1cc2c(c3c4cc(F)ccc4n(S(=O)(=O)c4ccccc4)c13)C(=O)N(Cc1ccccc1OC)C2`: 0.14%; `CN(C)C(=O)N1CCN(C(=O)[C@@H](Cc2ccccc2)NC(=O)[C@H]2O[C@@H](n3ccc(N)nc3=O)[C@H](O)[C@@H]2O)CC1`: 1.21%.
Next, `Fc1ccc(NC(=S)N2CCc3[nH]c4ccccc4c3C2)cc1`: 51.5% (active); `CC1CCc2sc3nc(N4CCN(CCO)CC4)n4ncnc4c3c2C1` (stereo not drawn): 13.3%.
Next, `COc1cccc(NC(=O)N(C)C[C@@H]2OCc3cn(nn3)CCCC(=O)N([C@@H](C)CO)C[C@H]2C)c1`: 1.34%.
Turning to `O=C(CN(c1cccc(Cl)c1)S(=O)(=O)c1ccccc1)NN=C1CCCC1`, the activation was -0.99%.
Next, `Cc1cc(OC(=O)NCCc2ccc(F)cc2)ccc1F`: 3.75%.
For `COC(=O)Nc1nc2ccc(C(=O)C3CC3)cc2[nH]1` the value was 0.33%; for `CCCNC(=O)CCc1c(C)nc2c(c(C)nn2-c2ccccc2)c1C`, 1.73%; for `CSc1ccc(-c2c(C#N)c(N)nc3c2c(C)nn3-c2ccccc2)cc1`, 8.14%.
As for `CC(C)CNc1cccc2c1S(=O)(=O)N[C@H](CC(C)C)CO2`, the activation was -0.51%.
Next, `CCOc1ccc(OCCSc2nc3ccccc3n2CC(=O)O)cc1`: 3.64%; `COc1ccccc1C(c1nnnn1C(C)(C)C)N1CCN(Cc2ccccc2)CC1` (stereo not drawn): 7.42%; `C=CCNC(=O)COC(=O)CNC(=O)c1cc(Cl)cc([N+](=O)[O-])c1`: -0.52%.
Next, `O=S1(=O)c2c(cccc2N2CCCCC2)O[C@H](COCc2ccccc2)CN1C1CC1`: -0.15%; `COc1cc(OC)c(NC(=O)C2CCCN2C(=O)OCc2ccccc2)cc1Cl` (stereo not drawn): 1.2%; `O=S(=O)(c1cccs1)N1CCc2ccccc2C1`: 13%.
For `CC(=O)C1=C(C)N(Cc2ccc(Cl)cc2)C(=S)NC1c1ccc(F)cc1` (stereo not drawn) the value was -0.39%.
`CNC(=O)CSc1nnc(CCc2ccccc2)n1-c1ccccc1`: the activation is 5.04%.
On to `CCc1ccc(-c2nn(-c3ccccc3)cc2CSC(=N)N)cc1`, for which the activation was 99.3% (active).
Next, `COC(=O)[C@]12C[C@H](CC(=O)NCc3ccccc3)C(=O)N(CCC3=CCCCC3)C1=C[C@H](C(C)(C)C)O[C@@H]2C`: -2.08%; `Cc1cc(N2CCOCC2)nc2ccc(NC(=S)N3CCN(Cc4ccccc4)CC3)cc12`: 7.44%; `CN1C(=O)c2cccc3c(N)ccc(c23)C1=O`: 119% (active).
Regarding `O=C(COC(=O)Cc1ccccc1F)NCCc1ccccc1`, the activation is 47.4% (active).
Take `O=C(Nc1cccc(-c2cccc(Cl)c2)c1)C1CCN(C2CCC2)CC1`: the activation is 45.3% (active).
For `COc1ccc(NC(=O)C(=O)NCC(c2ccco2)N2CCc3ccccc3C2)cc1` (stereo not drawn) the value was 62.3% (active).
For `COCCN1C(=O)N(c2ccc(Cl)cc2)C(=O)C1CC(=O)Nc1cc(OC)cc(OC)c1` (stereo not drawn) the value was 18.5%.
`NC[C@H](Cc1ccccc1)NCCc1cc(C(F)(F)F)cc(C(F)(F)F)c1`: the activation is 47.6% (active).
For `Cc1ccc(NC(=O)CN2CCc3ccccc3C2)cc1C` the value was 9.67%; for `COc1ccccc1Cc1c(-c2ccc(Cl)cc2)nc2ccc(Cl)cn12`, -1.69%; for `Cn1c(=O)c2c(ncn2CCc2ccccc2)n(C)c1=O`, 2.07%.
Next, `CC(=O)c1c(C)[nH]c(C(=O)OCC(=O)Nc2c(C)cccc2C)c1C`: 18.7%.

For the origin of these results see PubChem BioAssay AID624467 (The Scripps Research Institute Molecular Screening Center, 2012).
